Assay outcomes as filed in PubChem.
Most compounds without a hit are left out; they make up all but 3.4% or so of the library.
MC4R antag cAMP: blocks human MC4R cAMP signaling; P32245; hit rate 0.48% among 360,000; AID 540295; MC4R-expressing cells, MTII-stimulated cAMP, LANCE TR-FRET; inhibition, % at 6.5 µM;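 active = inhibition above its plate's cutoff, the mean of tested wells on that plate plus 3 SD, cut at about 29% in these data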;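 also: 0% = Melanotan II alone and 100% = Melanotan II plus saturating MCL0020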
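material = U2OS cells stably expressing human melanocortin 4 receptor (MC4R) | also added = Melanotan II challenge | dosing = single nominal compound dose of 6.5 µM | detection = TR-FRET with Eu-cAMP and labeled anti-cAMP, 671 nm | replication = singlicate | timing = compound 30 min, challenge 1 h, detection 1 h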
ANO1 activ: mouse TMEM16A channel activation, primary screen; Q8BHY3; HEK293 TMEM16A/YFP-H148Q/I152L, iodide quench fluorescence; active compounds read low; B-score at 10 µM; hit rate 0.3% among 340,000;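 active = fluorescence-ratio B-score plate-corrected deviation score at least 3 library SD below zero, with starting fluorescence score within 5 deviations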;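 also: channel opened by trigger with iodide after compound preincubation; score built on the fluorescence ratio of max minus min over baseline; more negative score means more quench and so TMEM16A activation or potentiation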
MC4R barr agon: agonists of human melanocortin 4 receptor (MC4R) beta-arrestin | P32245 | U2OS MC4R beta-arrestin complementation, luminescence; percent of melanotan II response, DMSO zero | activation, % at 8.9 µM | hit rate 0.98% among 360,000;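 active = activation above a per-plate cutoff, the mean activation of sample wells on that plate plus 3 SD, cut at about 8% in these data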
m5-HT2A agonist: mouse HTR2A agonism via beta-arrestin recruitment. CHO-K1 mHTR2A beta-arrestin complementation, luminescence; percent of 30 µM serotonin response. activation, % at 7.6 µM. hit rate 0.66% among 360,000. AID 624169;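 active = activation above a run cutoff, the mean activation of all tested compounds plus 3 SD, cut at about 14% in these data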;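 also: 0% = plate median of compound wells and 100% = 30 µM serotonin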
ANO1 block: mouse TMEM16A channel inhibition, primary screen. HEK293 TMEM16A/YFP iodide influx fluorescence, ionomycin. normalized B-score (activity score, 25-100; higher = stronger inhibition) at 10 µM. hit rate 1.2% among 310,000. AID 588511;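 active = ratio plate-corrected score three or more library SD toward inhibition, starting fluorescence score within five deviations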;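 also: score derived from kinetic fluorescence span divided by baseline fluorescence per well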
beta cell repl: inducers of beta-cell replication in MIN6 cells | MIN6 cells proliferation, ATPlite luminescence, 48 h; cells starved in 0.2% serum; 100% = growth in 10% serum | AID 2380 | hit rate 0.29% among 330,000 | proliferation, % at 10 µM;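 active = compounds whose signal lies at least 3.5 SD above the mean of all wells on their plate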;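 also: 0% = DMSO-treated cells in low-serum medium and 100% = 10% serum control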
MOR ag counter: counter-screen for mouse HTR2A agonists: human mu opioid receptor agonists | shares compounds with m5-HT2A agonist | U2OS OPRM1 beta-arrestin PathHunter, luminescence; DMSO 0%, DAMGO 9.3 µM 100% | activation, % at 9.3 µM | hit rate 5.3% among 2,300;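 active = mean activation above the mean of DMSO-only wells plus 3 SD, cut at about 0.5% in these data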
Target sequence (P35372 whole entry, looked up): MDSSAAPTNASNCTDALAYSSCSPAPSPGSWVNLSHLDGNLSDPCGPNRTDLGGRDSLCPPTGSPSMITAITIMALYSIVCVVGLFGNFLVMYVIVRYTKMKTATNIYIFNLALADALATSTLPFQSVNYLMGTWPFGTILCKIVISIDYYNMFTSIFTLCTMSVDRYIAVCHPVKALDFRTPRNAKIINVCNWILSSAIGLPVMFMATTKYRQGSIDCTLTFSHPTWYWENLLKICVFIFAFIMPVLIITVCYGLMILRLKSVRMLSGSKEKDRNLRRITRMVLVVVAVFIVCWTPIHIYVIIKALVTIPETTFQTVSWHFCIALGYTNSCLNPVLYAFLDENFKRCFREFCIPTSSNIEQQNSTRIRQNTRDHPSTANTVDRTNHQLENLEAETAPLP
HTR2A ag conf: mouse HTR2A agonism confirmed. shares compounds with m5-HT2A agonist. activation, % at 7.6 µM. hit rate 19% among 2,300. CHO-K1 PathHunter beta-arrestin recruitment, luminescence; DMSO 0%, 30 µM serotonin 100%;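 active = mean activation across triplicates above the hit threshold derived in the original primary screen, cut at about 15% in these data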
The depositor's hits bear a star.

`Oc1cccc(NC(=S)Nc2ccccc2)c1` gave MC4R antag cAMP -5, ANO1 activ inactive, MC4R barr agon -2, m5-HT2A agonist 18*, ANO1 block inactive, beta cell repl -1, MOR ag counter -1 and HTR2A ag conf -3.
For COc1ccc(Cl)cc1NC(=O)C(=O)N/N=C/c1cc(C)n(-c2ccc(C)cc2)c1C the results were MC4R antag cAMP 0, ANO1 activ inactive, MC4R barr agon -1, m5-HT2A agonist 18*, ANO1 block inactive, beta cell repl -3, MOR ag counter -1 and HTR2A ag conf -4.
For CCOc1ccc(N2C(=O)C(CC(=O)Nc3ccc(F)cc3)N(Cc3ccccn3)C2=S)cc1 (centres undefined) the results were MC4R antag cAMP 17, ANO1 activ inactive, MC4R barr agon 0, m5-HT2A agonist -2, ANO1 block inactive and beta cell repl -4.
N#C/C(=C/c1ccc(N2CCCCCC2)o1)c1ccc(F)cc1 was read as MC4R antag cAMP 18, ANO1 activ inactive, MC4R barr agon -3, m5-HT2A agonist 1, ANO1 block inactive and beta cell repl -4.
Screening COc1ccc(-n2c(SCC(=O)Nc3cc(C)on3)nc3c(c2=O)SCC3)cc1OC returned MC4R antag cAMP 12, ANO1 activ inactive, MC4R barr agon 0, m5-HT2A agonist 23*, ANO1 block inactive, beta cell repl -2, MOR ag counter -1 and HTR2A ag conf -4.
`O=S1(=O)CC(N2CCN(CC3CC3)CC2)CN1CCc1ccccc1` (centres undefined) gave m5-HT2A agonist 0.
Cc1ccc(C(=O)Nc2nc(=O)n(C(=O)C3CC3)s2)cc1 was read as MC4R antag cAMP 14, ANO1 activ inactive, MC4R barr agon 1, m5-HT2A agonist -3, ANO1 block inactive and beta cell repl -4.
Screening COc1cccc(-n2c(-c3ccccc3)c[nH]c2=S)c1 returned MC4R antag cAMP -6, ANO1 activ inactive, MC4R barr agon 0, m5-HT2A agonist 22*, ANO1 block inactive, beta cell repl -2, MOR ag counter 0.5* and HTR2A ag conf 3.
`Cn1c(C(=O)N[C@@H](C(=O)O)c2ccccc2)cc2cc(F)ccc21` gave MC4R antag cAMP 3, ANO1 activ inactive, MC4R barr agon -3, m5-HT2A agonist -6, ANO1 block inactive and beta cell repl -3.
Screening C[C@@H]1CN([C@@H](C)CO)C(=O)CCCn2cc(nn2)CO[C@H]1CN(C)C(=O)c1cc(-c2ccccc2)on1 returned MC4R antag cAMP 13, MC4R barr agon 0 and m5-HT2A agonist 3.
Screening CCCN1CCC(=NNc2ccc(S(=O)(=O)N3CCOCC3)cc2[N+](=O)[O-])CC1 returned MC4R antag cAMP -16, ANO1 activ inactive, MC4R barr agon 1, m5-HT2A agonist 17*, ANO1 block inactive, beta cell repl -1, MOR ag counter 0 and HTR2A ag conf 1.
CCOC(=O)C1Cc2ccccc2C(=O)O1 (centres undefined) was read as MC4R antag cAMP 18, ANO1 activ inactive, MC4R barr agon 0, m5-HT2A agonist -4, ANO1 block inactive and beta cell repl -1.
c1csc(C(c2nnnn2C2CCCCC2)N2CCN(c3nc4ccccc4s3)CC2)c1 (centres undefined) was read as MC4R antag cAMP 2, ANO1 activ inactive, MC4R barr agon -2, m5-HT2A agonist 15*, MOR ag counter -1 and HTR2A ag conf 8.
For O=C(COc1ccccc1)Nc1nc(-c2cccnc2)cs1 the results were MC4R antag cAMP 7, ANO1 activ inactive, MC4R barr agon 4, m5-HT2A agonist 1 and beta cell repl -3.
